Sampled rows, rich in hits. Any-hit rate of the full collection: about 0.72%.
GSH fluor: GSH bead compound fluorescence profile; GSH beads flow cytometry, compound fluorescence 488/530 nm; stronger effect = higher value; fluorescence (KMESF) at 10 µM; 190,000 compounds, 0.25% hits; AID 1776; in the data active = fluorescence above about 89;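 also: glutathione beads carrying GST-tagged Bcl family fusion proteins plus one bare bead set; values are compound well signal with DMSO vehicle wells as background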
ABCB1 inh: inhibitors of human ABCB1 transporter, ABCG2 counter-screen | 190,000 compounds, 0.067% hits | inhibition, % at 6.6 µM | CCRF-Adr cells, JC-1 efflux, flow cytometry; in the data active = inhibition above about 40%;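 also: 0% = vehicle and 100% = reference inhibitor; higher value means more JC-1 retained so stronger ABCB1 efflux block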
Redox H2O2 prof: compounds producing H2O2 with reducing agent – biochemical, NIH compound library profiling, artefact control for MLSCN library redox annotation, primary screen; DTT-dependent redox cycling H2O2, phenol red/HRP absorbance; 100% = 100 µM peroxide control, 0% = buffer; activation, % at 10 µM; 200,000 compounds, 0.03% hits;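 active = activation of at least 50% relative to the plate's high and low controls in the primary single-dose screen; inactive = activation below 50%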;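 also: compound incubated with DTT at 0.8 mM final as the reducing agent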
ABCG2 block: blocks JC-1 efflux by human ABCG2 transporter | 190,000 compounds, 0.1% hits | inhibition, % at 6.6 µM | IgMXP3 cells, flow cytometry | Q9UNQ0;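 active = inhibition above 80%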;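 also: 0% = DMSO and 100% = nicardipine control wells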
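test system = two drug-resistant human cell lines, ABCG2 and ABCB1 | amount = 3 million cells/mL final, two lines in 1:1 ratio | reagent = JC-1 transporter substrate | doses = one concentration, 6.6 µM final | incubation = 10 min at 25 °C | signal = flow cytometric JC-1 green MFI at 530 nm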
Avidin fluor: avidin bead compound fluorescence profile; Avidin beads, compound fluorescence 488/530 nm, flow cytometry; stronger effect = higher value; 220,000 compounds, 0.38% hits; fluorescence (KMESF) at 10 µM; in the data active = fluorescence above about 47
* hit, by the source's call.

`COc1ccccc1-c1cc(C(=O)NCc2ccccc2)no1` gave GSH fluor 15, ABCB1 inh 0.2, Redox H2O2 prof 2.1, ABCG2 block 0.8 and Avidin fluor 48*.
O=C1c2oc3ccccc3c(=O)c2C(c2ccc(O)cc2)N1c1nccs1 (stereo not given) was read as GSH fluor 20, ABCB1 inh 2.1, Redox H2O2 prof -0.4, ABCG2 block 10.8 and Avidin fluor 7.
COC(=O)C1=C(C)OC(N)=C(C#N)C1c1ccsc1 (stereo not given) was read as GSH fluor 89*, ABCB1 inh -0.2, Redox H2O2 prof 0.3, ABCG2 block -1.1 and Avidin fluor 8.
For CCOC(=O)CCCNC(=O)COC(=O)c1cccc(C)c1O the results were GSH fluor 261*, ABCB1 inh -0.1, Redox H2O2 prof -0.8, ABCG2 block 0.2 and Avidin fluor 7.
Screening COc1cc(OC)c(OC)cc1/C=N/N(C)c1ccccc1 returned GSH fluor 33, ABCB1 inh 0.4, Redox H2O2 prof -17.9, ABCG2 block 1.6 and Avidin fluor 54*.
Screening COC(=O)CSc1nc(-c2ccccc2)c2c(c1C#N)CCCC2 returned GSH fluor 260*, ABCB1 inh 0.7, Redox H2O2 prof 0.1, ABCG2 block 2.3 and Avidin fluor 6.
For CCC(C)N(C(=O)COc1ccc(NC(C)=O)cc1)C1CCS(=O)(=O)C1 (stereo not given) the results were GSH fluor 12, ABCB1 inh -0.2, Redox H2O2 prof -0.5, ABCG2 block -0.5 and Avidin fluor 10.
`COc1ccccc1C(=O)NN1C(=O)/C(=C/c2cccn2C)SC1=S` gave Avidin fluor 95*.
Screening CCOc1ccccc1OCC(=O)Nc1nnc(C)s1 returned GSH fluor 30, ABCB1 inh 0.1, Redox H2O2 prof -0.2, ABCG2 block 3.5 and Avidin fluor 117*.
OCCC1CN(Cc2ccc(Oc3ncccn3)cc2)CCN1C1CCCCC1 (stereo not given) was read as Avidin fluor 159*.
COc1ccc(S(=O)(=O)N2CCOCC2)cc1NC(=O)Cc1ccccc1Cl was read as GSH fluor 18, ABCB1 inh 0.4, Redox H2O2 prof -0.7, ABCG2 block 3.2 and Avidin fluor 14.
`COc1ccccc1-c1cc(C(=O)NCc2ccc(F)cc2)no1` gave GSH fluor 23, ABCB1 inh 1.1, Redox H2O2 prof -0.2, ABCG2 block 36.6 and Avidin fluor 23.
COC(=O)C1=C(N)Oc2cc(C)n(Cc3cccnc3)c(=O)c2C1c1cccc(OC)c1OC (stereo not given) was read as GSH fluor 28, ABCB1 inh 0.2, Redox H2O2 prof 1.3, ABCG2 block 0.9 and Avidin fluor 148*.
For COc1ccc(OC)c(C2=NOC(C(=O)Nc3ccccc3SC)C2)c1 (stereo not given) the results were GSH fluor 34, ABCB1 inh 4.5, Redox H2O2 prof -1.3, ABCG2 block 52.4 and Avidin fluor 12.
`CCC(CC)C(=O)N1c2ccc(F)cc2CCC1C` (stereo not given) gave GSH fluor 10, ABCB1 inh 0.1, Redox H2O2 prof -0.7, ABCG2 block 0.5 and Avidin fluor 21.
`CC1CC(C)CN(CCCCOc2ccc([N+](=O)[O-])cc2)C1` (stereo not given) gave GSH fluor 23, ABCB1 inh 0.2, Redox H2O2 prof 0.3, ABCG2 block -0.1 and Avidin fluor 11.
Screening CCN1/C(=C/c2ccc3cc(C)ccc3[n+]2CC)Sc2ccccc21 returned GSH fluor 7, Redox H2O2 prof 0.6, ABCG2 block active and Avidin fluor 11.
Screening O=C(CC1C(=O)NCCN1C(=O)Nc1ccccc1)Nc1cccc(Cl)c1 (stereo not given) returned GSH fluor 13, ABCB1 inh 0.4, Redox H2O2 prof -0.4, ABCG2 block 1.1 and Avidin fluor 10.
Screening C=CCSc1nnc2c(n1)OC(c1ccccn1)N(C(C)=O)c1ccccc1-2 (stereo not given) returned GSH fluor 33, ABCB1 inh 0.5, Redox H2O2 prof -0.2, ABCG2 block 9.0 and Avidin fluor 215*.
Nn1c(SCC(=O)NC2CCCCC2)nnc1C1CC1 was read as GSH fluor 36, ABCB1 inh 0.5, Redox H2O2 prof 2.2, ABCG2 block 1.2 and Avidin fluor 11.
CC(=O)N1c2ccccc2NC2=C(C(=O)CCC2)C1c1cccnc1 (stereo not given) was read as GSH fluor 19, ABCB1 inh 1.8, Redox H2O2 prof -1.5, ABCG2 block 14.4 and Avidin fluor 49*.
O=C(COC(=O)/C=C/c1cccs1)Nc1ccccc1Cl was read as GSH fluor 8, ABCB1 inh 0.0, Redox H2O2 prof -0.1, ABCG2 block 2.3 and Avidin fluor 22.
O=C(c1cnccn1)N1CCN(c2ccccc2)CC1 was read as GSH fluor 25, ABCB1 inh 0.7, Redox H2O2 prof 8.8, ABCG2 block 4.0 and Avidin fluor 10.
`O=C(NNC(=O)c1sccc1-n1cccc1)Nc1ccc(F)cc1` gave GSH fluor 15, ABCB1 inh 0.4, Redox H2O2 prof 0.0, ABCG2 block 3.6 and Avidin fluor 10.
`Cc1nnsc1Sc1ccccc1C(=O)O` gave GSH fluor 17, ABCB1 inh 1.0, Redox H2O2 prof -1.4, ABCG2 block 3.1 and Avidin fluor 8.
Screening CC(CNC(=O)CC(C)(C)C)NC(=O)CC(C)(C)C (stereo not given) returned GSH fluor 16, ABCB1 inh 0.1, Redox H2O2 prof 2.5, ABCG2 block 0.4 and Avidin fluor 23.
`COc1ccc(CCNC(=O)c2ccc(=O)[nH]n2)cc1OC` gave GSH fluor 41, ABCB1 inh -2.1, Redox H2O2 prof -0.2, ABCG2 block -2.9 and Avidin fluor 7.
For C=CCn1c(SCC(=O)NC2CCCCC2)nnc1C1CCCCC1 the results were GSH fluor 12, ABCB1 inh 0.6, Redox H2O2 prof 1.0, ABCG2 block 1.9 and Avidin fluor 60*.
`CCCOC1CCCN(Cc2nc(-c3ccc(C(=O)OC)cc3)no2)C1` (stereo not given) gave Avidin fluor 5.
For CSc1nc(-c2ccccc2)nn1S(=O)(=O)c1ccccc1 the results were GSH fluor 19, ABCB1 inh 0.4, Redox H2O2 prof 0.6, ABCG2 block 1.7 and Avidin fluor 96*.
N#Cc1cc2c(=O)n3ccccc3nc2n(-c2ccccc2Cl)c1=O was read as GSH fluor 22, ABCB1 inh 1.4, Redox H2O2 prof -0.4, ABCG2 block 24.7 and Avidin fluor 9.

Screening results from PubChem BioAssay.
